The text below walks through data of article PMC12679438 (RSC Advances, 2025).

Read-outs that look alike come from different tables or passages of the source.

One experiment relates to RAMOS. Briefly: MTS cytotoxicity assay, 72 h, RAMOS. It is filed as cell-based, human. The settings on record: Homo sapiens, Ramos, read-out: IC50 RAMOS. In outline: (§1)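 Human lines were kept at 37 °C, 5% CO2 in recommended medium plus 10% FCS, penicillin–streptomycin, 2 mM glutamine, 1 mM bicarbonate, 1 mM pyruvate and 20 mM HEPES, and were mycoplasma-tested biweekly. Cells were exposed to test compound for 72 h on a robotic screening platform, then read by MTS. DMSO-treated cells were the negative control. IC50 came from dose–response curves, mean of ≥6 replicates.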
Background: Tetrazolium dyes change colour on reduction, which living cells bring about.

Another experiment deals with Jurkat. Kind of experiment: MTS cytotoxicity assay, 72 h, Jurkat. In kind it is cell-based, human. The settings on record: Homo sapiens, Jurkat, read-out: IC50 Jurkat. In outline: as §1
Another experiment has as its system BJ. Kind of experiment: MTS cytotoxicity assay, 72 h, BJ fibroblasts. In kind it is cell-based, human. The settings on record: Homo sapiens, BJ, read-out: IC50 BJ. In outline:
as §1

A further experiment deals with A549. Kind of experiment: MTS cytotoxicity assay, 72 h, A549. It is filed as cell-based, human. The settings on record: Homo sapiens, A549, 72 h, read-out: IC50 A549. In outline:
as §1

The next experiment has as its system CCRF-CEM. Briefly: MTS cytotoxicity assay, 72 h, CCRF-CEM. Particulars: Homo sapiens, CCRF-CEM, read-out: IC50 CCRF-CEM. It is filed as cell-based, human. The procedure, abridged:
as §1

For another experiment, the system named is MRC-5. Briefly: MTS cytotoxicity assay, 72 h, MRC-5 fibroblasts. In kind it is cell-based, human. The settings on record: Homo sapiens, MRC5, 72 h, read-out: IC50 MRC-5. The procedure, abridged:
as §1

Another experiment has as its system K562. Kind of experiment: MTS cytotoxicity assay, 72 h, K562. The settings on record: Homo sapiens, K562, 72 h, read-out: IC50 K562. In kind it is cell-based, human. The procedure, abridged: as §1
For the next experiment, the system named is U2OS. Briefly: MTS cytotoxicity assay, 72 h, U2OS. In kind it is cell-based, human. Particulars: Homo sapiens, U2OS, read-out: IC50 U2OS. The procedure, abridged: as §1
In a further experiment the test system is HCT116-p53. Kind of experiment: MTS cytotoxicity assay, 72 h, HCT116-p53. In kind it is cell-based, human. Particulars: Homo sapiens, read-out: IC50 HCT116-p53. In outline:
as §1

In a further experiment the test system is HCT116. Briefly: MTS cytotoxicity assay, 72 h, HCT116. It is filed as cell-based, human. The settings on record: Homo sapiens, HCT-116, 72 h, read-out: IC50 HCT116. The procedure, abridged:
as §1

Experiment [1] concerns panel of human cell lines. Kind of experiment: MTS cytotoxicity assay, statements over groups of cell lines of the panel. In kind it is cell-based. The settings on record: Homo sapiens. The procedure, abridged:
as §1

On to `O=C(NCc1ccco1)C1CN(c2cc(-c3ccc(Cl)cc3)n[nH]c2=O)C1` [Compound 21, 1-(6-(4-chlorophenyl)-3-oxo-2,3-dihydropyridazin-4-yl)-N-(furan-2-ylmethyl)azetidine-3-carboxamide], for which the IC50 (as a rule, the midpoint of a concentration-inhibition curve) in the experiment with RAMOS was 37.5 µM; with Jurkat it was 30.5 µM; in the experiment on BJ it was more than 50 µM; in the experiment with A549 it was more than 50 µM; in the experiment on CCRF-CEM, more than 50 µM; with MRC-5 it was more than 50 µM. Also, the IC50 in the experiment with K562, in the experiment with U2OS, in the experiment on HCT116-p53 and with HCT116 was more than 50 µM throughout.

`O=C(NCc1ccco1)C1CN(c2cc(-c3ccccc3)n[nH]c2=O)C1` [Compound 18, N-(furan-2-ylmethyl)-1-(3-oxo-6-phenyl-2,3-dihydropyridazin-4-yl)azetidine-3-carboxamide]: the half-inhibitory concentration (IC50) is 41.2 µM in the experiment with RAMOS; 19.2 µM in the experiment with Jurkat; more than 50 µM in the experiment with BJ; more than 50 µM in the experiment on A549; 30.2 µM in the experiment with CCRF-CEM; more than 50 µM with MRC-5. Further, the concentration for half-maximal inhibition (IC50) with K562 is 30.4 µM; in the experiment on U2OS it was more than 50 µM; with HCT116-p53 it was more than 50 µM; in the experiment on HCT116 it was more than 50 µM.

For `O=C(NCc1ccco1)C1CN(c2cc(-c3ccncc3)n[nH]c2=O)C1` [Compound 17, N-(furan-2-ylmethyl)-1-(3-oxo-6-(pyridin-4-yl)-2,3-dihydropyridazin-4-yl)azetidine-3-carboxamide], the IC50 with RAMOS was more than 50 µM; in experiment [1] (72 h, read-out: IC50 across all tested cell lines) it was more than 50 µM; in the experiment on Jurkat, more than 50 µM; with BJ, more than 50 µM; with A549 it was more than 50 µM; with CCRF-CEM, more than 50 µM. For the same compound, the IC50 with MRC-5, in the experiment on K562, with U2OS, in the experiment on HCT116-p53 and in the experiment with HCT116 was more than 50 µM throughout.

Turning to `O=C(C1CN(c2cc(-c3ccncc3)n[nH]c2=O)C1)N1CCN(c2ccccc2)CC1` [Compound 28, 4-(3-(4-phenylpiperazine-1-carbonyl)azetidin-1-yl)-6-(pyridin-4-yl)pyridazin-3(2H)-one], the concentration for half-maximal inhibition (IC50) with RAMOS, with Jurkat, in the experiment with BJ, with A549, in the experiment with CCRF-CEM and with MRC-5 was more than 50 µM each time. Besides, the IC50 in the experiment on K562, in the experiment with U2OS, in the experiment on HCT116-p53 and in the experiment on HCT116 was more than 50 µM each time.

For the compound `COc1ccc(-c2cc(N3CC(C(=O)NCc4ccco4)C3)c(=O)[nH]n2)cc1` [Compound 20, N-(furan-2-ylmethyl)-1-(6-(4-methoxyphenyl)-3-oxo-2,3-dihydropyridazin-4-yl)azetidine-3-carboxamide], the IC50 with RAMOS is 19.7 µM; with Jurkat, 24.3 µM; in the experiment with BJ, more than 50 µM; in the experiment on A549 it was more than 50 µM; in the experiment with CCRF-CEM it was more than 50 µM; in the experiment with MRC-5 it was more than 50 µM. Besides, the 50% inhibitory concentration (IC50) in the experiment on K562 is 38.7 µM; with U2OS, more than 50 µM; with HCT116-p53 it was more than 50 µM; in the experiment on HCT116, more than 50 µM.

For the compound `O=C(Nc1ccccc1)C1CN(c2cc(-c3ccc(F)cc3F)n[nH]c2=O)C1` [Compound 12, 1-(6-(2,4-difluorophenyl)-3-oxo-2,3-dihydropyridazin-4-yl)-N-phenylazetidine-3-carboxamide], the half-inhibitory concentration (IC50) in the experiment on RAMOS is 16.8 µM; in experiment [1] (read-out: IC50 across multiple cancer lines), 18 to 37 µM; in the experiment on Jurkat, 33.9 µM; in the experiment on BJ, 28.9 µM; in the experiment on A549 it was 36.3 µM; in the experiment with CCRF-CEM it was 18 µM. The IC50 is 16.6 µM in the experiment with MRC-5; 31.8 µM in the experiment on K562; 16.2 µM with U2OS; 32.8 µM with HCT116-p53; 37.1 µM in the experiment with HCT116.

Take `O=C(c1ccncc1)C1CN(c2cc(-c3ccncc3)n[nH]c2=O)C1` [Compound 46, 4-(3-isonicotinoylazetidin-1-yl)-6-(pyridin-4-yl)pyridazin-3(2H)-one]: the IC50 with RAMOS is more than 50 µM; with Jurkat it was 35.9 µM; with BJ it was more than 50 µM; in the experiment with A549, more than 50 µM; in the experiment on CCRF-CEM it was 29 µM; in the experiment with MRC-5 it was more than 50 µM. In addition, the IC50 in the experiment with K562, in the experiment with U2OS, in the experiment on HCT116-p53 and in the experiment with HCT116 was more than 50 µM throughout.

Turning to `COC(=O)c1cncc(-c2cc(N3CC(C(=O)NCc4ccco4)C3)c(=O)[nH]n2)c1` [Compound 23, methyl 5-(5-(3-((furan-2-ylmethyl)carbamoyl)azetidin-1-yl)-6-oxo-1,6-dihydropyridazin-3-yl)nicotinate], the IC50 in the experiment on RAMOS was 5.53 µM; with Jurkat it was 5.15 µM; in the experiment on BJ, more than 50 µM; with A549, 42.1 µM; with CCRF-CEM, 5.12 µM; in the experiment on MRC-5, more than 50 µM. The half-inhibitory concentration (IC50) in the experiment on K562 was found to be 7.4 µM; in the experiment with U2OS, 16.9 µM; in the experiment on HCT116-p53, 12.7 µM; in the experiment on HCT116, 8.83 µM.

`COc1ccc(-c2cc(N3CC(C(=O)Nc4ccccc4)C3)c(=O)[nH]n2)cc1` [Compound 10, 1-(6-(4-methoxyphenyl)-3-oxo-2,3-dihydropyridazin-4-yl)-N-phenylazetidine-3-carboxamide]: the half-inhibitory concentration (IC50) in the experiment with RAMOS is 11 µM; in the experiment on Jurkat it was 40.3 µM; in the experiment with BJ, more than 50 µM; in the experiment with A549, more than 50 µM; in the experiment on CCRF-CEM, 20.8 µM; in the experiment on MRC-5 it was more than 50 µM. Moreover, the concentration for half-maximal inhibition (IC50) with K562, in the experiment with U2OS, in the experiment with HCT116-p53 and in the experiment with HCT116 was more than 50 µM in each case.

As to `O=C(C1CN(c2cc(-c3ccccc3)n[nH]c2=O)C1)N1CCN(c2ccccc2)CC1` [Compound 29, 6-phenyl-4-(3-(4-phenylpiperazine-1-carbonyl)azetidin-1-yl)pyridazin-3(2H)-one], the IC50 in the experiment with RAMOS, in the experiment with Jurkat, with BJ, with A549, in the experiment with CCRF-CEM and with MRC-5 was more than 50 µM each time. The concentration for half-maximal inhibition (IC50) in the experiment with K562, with U2OS, in the experiment on HCT116-p53 and in the experiment on HCT116 was more than 50 µM throughout.

Consider `O=C(NCc1ccco1)C1CN(c2cc(-c3cccc(F)c3)n[nH]c2=O)C1` [Compound 19, 1-(6-(3-fluorophenyl)-3-oxo-2,3-dihydropyridazin-4-yl)-N-(furan-2-ylmethyl)azetidine-3-carboxamide], for which the half-maximal inhibitory concentration (IC50) in the experiment with RAMOS was 16.3 µM; in the experiment with Jurkat it was 25.1 µM; in the experiment on BJ, more than 50 µM; in the experiment on A549, more than 50 µM; in the experiment on CCRF-CEM it was more than 50 µM; with MRC-5, more than 50 µM. Besides, the IC50 with K562, with U2OS, in the experiment with HCT116-p53 and with HCT116 was more than 50 µM throughout.
